In ChEMBL document CHEMBL4038305, “Benzoxaborole Antimalarial Agents. Part 5. Lead Optimization of Novel Amide Pyrazinyloxy Benzoxaboroles and Identification of a Preclinical Candidate” (J Med Chem, 2017):

Columns and labels:
Plasmodium berghei [1] = assay: Antimalarial activity against Plasmodium berghei infected in Swiss Webster mouse assessed as mouse survival rate at 200 mg/kg administered once daily via oral gavage for 4 consecutive days beginning 1 hr after infection measured on day 16 post infection relative to control; assay type: functional
Procedure, shortened: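 P. berghei-infected erythrocytes taken from a previously infected mouse were injected intraperitoneally. Oral dosing, once daily for 4 consecutive days, began 1 h after infection, in polyethylene glycol 300/propylene glycol/water (55/25/20 by weight). Chloroquine at 30 mg/kg was the positive control, with a vehicle-only group. Percent survival was recorded daily from day 4 to day 20.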

Plasmodium berghei [2] = assay: Antimalarial activity against Plasmodium berghei infected in Swiss Webster mouse assessed as mouse survival rate at 0.3 mg/kg administered once daily via oral gavage for 4 consecutive days beginning 1 hr after infection measured on day 4 post infection relative to control; assay type: functional
Procedure, shortened: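 Mice given an intraperitoneal injection of P. berghei-infected erythrocytes taken from a previously infected animal. Oral dosing once daily for 4 consecutive days, starting 1 h after infection. Vehicle: polyethylene glycol 300/propylene glycol/water (weight ratio 55/25/20). Percent survival recorded daily from day 4 to day 20. Chloroquine 30 mg/kg and vehicle-only groups served as controls.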

Salmonella typhimurium [3] = assay: Genotoxicity in Salmonella typhimurium TA100 assessed as number of revertants per plate at 1500 ug/plate in presence of rat liver S9 fraction by Ames test (reference value: 141 +/- 1); assay type: toxicity; conditions: salmonella enterica subsp. enterica serovar typhimurium
[4] = Clearance in Beagle dog at 5 mg/kg, iv by HPLC/MS analysis; assay type: ADME, organism-based, Canis lupus familiaris; conditions: in vivo
Procedure, shortened: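 Female CD-1 mice, male SD rats and beagle dogs received 5 mg/kg either iv or by oral gavage. Vehicle was PEG 300/propylene glycol/water (55/25/20, pH 6). Blood was sampled and drug measured by HPLC-MS/MS.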

Salmonella typhimurium [5] = assay: Genotoxicity in Salmonella typhimurium TA1537 assessed as number of revertants per plate at 150 ug/plate in absence of rat liver S9 fraction by Ames test (reference value: 19 +/- 9); assay type: toxicity; conditions: salmonella enterica subsp. enterica serovar typhimurium
Salmonella typhimurium [6] = assay: Genotoxicity in Salmonella typhimurium TA1537 assessed as number of revertants per plate at 500 ug/plate in absence of rat liver S9 fraction by Ames test (reference value: 19 +/- 9); assay type: toxicity; conditions: salmonella enterica subsp. enterica serovar typhimurium
Salmonella typhimurium [7] = assay: Genotoxicity in Salmonella typhimurium TA1537 assessed as number of revertants per plate at 1.5 ug/plate in presence of rat liver S9 fraction by Ames test (reference value: 11 +/- 4); assay type: toxicity; conditions: salmonella enterica subsp. enterica serovar typhimurium
Plasmodium falciparum [8] = assay: Antimalarial activity against intraerythrocytic stage of Plasmodium falciparum assessed as time required to clear 99.9% of initial parasite population at 30 times IC50 preincubated for 24 hrs followed by [3H]-hypoxanthine addition measured after 24 hrs by scintillation counting method; assay type: functional
Procedure, shortened: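 In vitro P. falciparum parasite reduction ratio assay run at 10×, 30× and 100× IC50. Derived parameters: lag phase (time to maximal killing), PRR (parasites killed per life cycle) and PCT99.9% (time to clear 99.9% of the initial parasite population).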

Salmonella typhimurium [9] = assay: Genotoxicity in Salmonella typhimurium TA1535 assessed as number of revertants per plate at 150 ug/plate in absence of rat liver S9 fraction by Ames test (reference value: 10 +/- 3); assay type: toxicity; conditions: salmonella enterica subsp. enterica serovar typhimurium
Plasmodium falciparum [10] = assay: Antimalarial activity against Plasmodium falciparum HB3 infected in human erythrocytes assessed as reduction in [3H]-hypoxanthine incorporation preincubated for 24 hrs followed by [3H]-hypoxanthine addition measured after 24 hrs by scintillation counting method; assay type: functional, cell-based

SMILES: CCCC1(O)CN(C(=O)c2cnc(Oc3ccc4c(c3C)B(O)OC4)cn2)C1
- survival at 200 mg/kg (Plasmodium berghei [1]): 100%

SMILES: Cc1c(Oc2cnc(C(=O)NC(C)CO)cn2)ccc2c1B(O)OC2 (stereo not given)
- survival at 0.3 mg/kg (Plasmodium berghei [2]): 100%

SMILES: Cc1c(Oc2cnc(C(=O)N3CC(C)(O)C3)cn2)ccc2c1B(O)OC2
- Activity (Salmonella typhimurium [3]): 144
- clearance [4]: 0.505 mL/min/kg
- Activity (Salmonella typhimurium [5]): 15
- Activity (Salmonella typhimurium [6]): 14
- Activity (Salmonella typhimurium [7]): 12
- T99.9% (Plasmodium falciparum [8]): 30 h
- Activity (Salmonella typhimurium [9]): 8
- IC50 (Plasmodium falciparum [10]): 80 nM
